In ChEMBL document CHEMBL1275391, “Design, synthesis, and preclinical evaluation of new 5,6- (or 6,7-) disubstituted-2-(fluorophenyl)quinolin-4-one derivatives as potent antitumor agents” (J Med Chem, 2010):

Key:
[1] = tested on: HL-60; assay: Cytotoxicity against human HL60 cells after 48 hrs by MTT assay; format: functional, cell-based; conditions: HL-60, 48 h
How it was run: (§1)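 Cells exposed to a range of compound concentrations for 48 h, washed once with PBS, then incubated with MTT for 2 h. Formazan dissolved in DMSO and absorbance read at 570 nm. IC50 taken as the concentration giving 50% inhibition of proliferation.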

[2] = tested on: OVCAR-4; assay: Growth inhibition of human OVCAR4 cells; format: functional
[3] = tested on: SNB-19; assay: Growth inhibition of human SNB19 cells; format: functional
[4] = tested on: MDA-MB-231; assay: Growth inhibition of human MDA-MB-231 cells; format: functional
[5] = biological target: CYP1A2 (Homo sapiens, UniProt P05177); assay: Inhibition of human CYP1A2 at 10 uM; format: ADME
[6] = tested on: HCT-116; assay: Growth inhibition of human HCT116 cells; format: functional
[7] = tested on: TK-10; assay: Growth inhibition of human TK10 cells; format: functional
[8] = tested on: SF-539; assay: Growth inhibition of human SF539 cells; format: functional
[9] = tested on: MDA-MB-435; assay: Growth inhibition of human MDA-MB-435 cells; format: functional
[10] = tested on: EKVX; assay: Growth inhibition of human EKVX cells; format: functional
[11] = Cytotoxicity against human Hep3B cells after 48 hrs by MTT assay; format: functional, cell-based, Hep 3B2; how it was run: as §1
[12] = Growth inhibition of human […] cells; format: functional
[13] = tested on: ACHN; assay: Growth inhibition of human ACHN cells; format: functional
[14] = tested on: NCI-H322M; assay: Growth inhibition of human NCI-H322M cells; format: functional
[15] = tested on: Malme-3M; assay: Growth inhibition of human MALME-3M cells; format: functional
[16] = tested on: SF-295; assay: Growth inhibition of human SF295 cells; format: functional
[17] = tested on: NCI-H460; assay: Growth inhibition of human NCI-H460 cells; format: functional
[18] = tested on: CAKI-1; assay: Growth inhibition of human Caki1 cells; format: functional
[19] = tested on: BT-549; assay: Growth inhibition of human BT549 cells; format: functional
[20] = tested on: HOP-62; assay: Growth inhibition of human HOP62 cells; format: functional
[21] = tested on: COLO 205; assay: Growth inhibition of human COLO205 cells; format: functional
[22] = tested on: LOX IMVI; assay: Growth inhibition of human LOXIMVI cells; format: functional
[23] = tested on: NCI-H460; assay: Cytotoxicity against human H460 cells after 48 hrs by MTT assay; format: functional, cell-based; conditions: NCI-H460, 48 h; how it was run: as §1
[24] = tested on: HCT-116; assay: Cytotoxicity against human HCT116 cells after 48 hrs by MTT assay; format: functional, cell-based; conditions: HCT-116, 48 h; how it was run: as §1
[25] = tested on: NCI-H23; assay: Growth inhibition of human NCI-H23 cells; format: functional
[26] = tested on: A549; assay: Growth inhibition of human A549 cells; format: functional
[27] = read-out: pLC50 (the source's name) (converted)

Chain of CYP1A2 (P05177 whole entry): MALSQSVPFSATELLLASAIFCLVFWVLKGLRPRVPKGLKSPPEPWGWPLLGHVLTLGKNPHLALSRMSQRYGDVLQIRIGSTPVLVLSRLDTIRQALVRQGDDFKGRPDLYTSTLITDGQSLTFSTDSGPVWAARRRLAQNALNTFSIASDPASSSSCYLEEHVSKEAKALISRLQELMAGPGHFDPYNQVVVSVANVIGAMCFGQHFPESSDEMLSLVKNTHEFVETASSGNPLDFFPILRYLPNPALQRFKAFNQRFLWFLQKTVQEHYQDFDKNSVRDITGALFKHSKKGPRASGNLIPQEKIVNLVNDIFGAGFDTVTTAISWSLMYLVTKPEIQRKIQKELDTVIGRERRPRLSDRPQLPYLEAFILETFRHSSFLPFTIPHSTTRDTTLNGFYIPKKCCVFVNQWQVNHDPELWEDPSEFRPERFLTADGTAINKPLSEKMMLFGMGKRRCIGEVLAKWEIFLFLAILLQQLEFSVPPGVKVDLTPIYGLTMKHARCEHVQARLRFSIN

Molecule COc1ccc2[nH]c(-c3cccc(F)c3)cc(=O)c2c1O has an IC50 [1] of 0.03 µM, a GI50 [2] of 0.0437 µM and a CC50 [2, 27] greater than 100 µM. The TGI ([2]; read-out: pTGI (converted)) was 9.12 µM, the GI50 [3] was 0.0288 µM and the CC50 [3, 27] was greater than 100 µM. It also gave a TGI ([3]; read-out: pTGI (converted)) of 0.437 µM, a GI50 [4] of 0.0617 µM and a CC50 [4, 27] greater than 100 µM. For the same molecule, the TGI ([4]; read-out: pTGI (converted)) was 22.9 µM, the inhibition at 10 µM [5] was 85% and the GI50 [6] was 0.0331 µM. The CC50 [6, 27] was 29.5 µM, the TGI ([6]; read-out: pTGI (converted)) was 1.78 µM and the GI50 [7] was 1.78 µM. It also gave a CC50 [7, 27] greater than 100 µM, a TGI ([7]; read-out: pTGI (converted)) of 67.6 µM and a GI50 [8] of 0.0263 µM. The CC50 [8, 27] was 18.6 µM, the TGI ([8]; read-out: pTGI (converted)) was 0.0977 µM and the GI50 [9] was less than 0.01 µM. It also gave a CC50 [9, 27] greater than 100 µM, a TGI ([9]; read-out: pTGI (converted)) of 0.0457 µM and a GI50 [10] of 0.0457 µM. It also gave a CC50 [10, 27] greater than 100 µM, a TGI ([10]; read-out: pTGI) greater than 100 µM and an IC50 [11] of 0.07 µM. The GI50 [12] was 0.0331 µM, the CC50 [12, 27] was greater than 100 µM and the TGI ([12]; read-out: pTGI (converted)) was 16.2 µM. For the same molecule, the GI50 [13] was 0.0977 µM, the CC50 [13, 27] was greater than 100 µM and the TGI ([13]; read-out: pTGI (converted)) was 33.9 µM. It also gave a GI50 [14] of 0.851 µM, a CC50 [14, 27] greater than 100 µM and a TGI ([14]; read-out: pTGI) greater than 100 µM. For the same molecule, the CC50 [15, 27] was greater than 100 µM, the TGI ([15]; read-out: pTGI (converted)) was 52.5 µM and the GI50 [16] was 0.0257 µM. For the same molecule, the CC50 [16, 27] was 53.7 µM, the TGI ([16]; read-out: pTGI (converted)) was 10.5 µM and the GI50 [17] was 0.0331 µM. The CC50 [17, 27] was 32.4 µM, the TGI ([17]; read-out: pTGI (converted)) was 1.05 µM and the GI50 [18] was 0.0468 µM. The CC50 [18, 27] was greater than 100 µM, the TGI ([18]; read-out: pTGI (converted)) was 22.9 µM and the GI50 [19] was 0.145 µM. The CC50 [19, 27] was greater than 100 µM, the TGI ([19]; read-out: pTGI (converted)) was 26.9 µM and the GI50 [20] was 0.0501 µM. The CC50 [20, 27] was 42.7 µM, the TGI ([20]; read-out: pTGI (converted)) was 14.5 µM and the GI50 [21] was 0.0251 µM. It also gave a CC50 [21, 27] of 0.832 µM, a TGI ([21]; read-out: pTGI (converted)) of 0.0661 µM and a GI50 [22] of 0.0912 µM. It also gave a CC50 [22, 27] greater than 100 µM, a TGI ([22]; read-out: pTGI (converted)) of 57.5 µM and an IC50 [23] of 0.08 µM. The IC50 [24] was 0.07 µM, the GI50 [25] was 0.0347 µM and the CC50 [25, 27] was greater than 100 µM. It also gave a TGI ([25]; read-out: pTGI (converted)) of 13.8 µM, a GI50 [26] of 0.0417 µM and a CC50 [26, 27] of 93.3 µM. The TGI ([26]; read-out: pTGI (converted)) was 14.8 µM.
